Measured values of several laboratories.
Protocols differ between the studies behind these lines. pIC50: −log10 of the molar value.
Cell line: MCF7
Read-out: cell growth or viability

Compound	method	time	quantity	result
O=C(N/N=C/c1cccn1CCCN1CCOCC1)Nc1cc2c(Nc3ccc(F)c(Cl)c3)ncnc2cc1O[C@H]1CCOC1	MTT	72 h	pIC50	5.25
COc1cc(Nc2nccc(-c3cnn4nc(OC)ccc34)n2)cc(C(F)(F)F)c1	ATP luminescence		pIC50	6.02
C1CCCC1.C1CCCC1.[Cl][W][Cl]	MTT		pIC50	3.20
CC1(C)[C@@H](O)CC[C@]2(C)[C@H]3C(=O)C=C4[C@@H]5C[C@@](C)(C(=O)O)CC[C@]5(C)CC[C@@]4(C)[C@]3(C)CC[C@@H]12	MTT	48 h	pIC50	< 4.00
CSc1ccc(-c2nc3ccc(C)cc3[nH]2)cc1	MTT	48 h	pIC50	4.35
CSc1nc(/N=C/c2ccc(O)cc2)n(-c2ccc(C(=O)O)cc2)n1	MTT		pIC50	4.46
O=c1ccn(Cc2cn(-c3c4ccccc4nc4ccccc34)nn2)c(=O)[nH]1	MTT		pIC50	4.96
COc1cc(OC)c(/C=C/S(=O)(=O)Nc2ccc(OC)c(N)c2)c(OC)c1	trypan blue	96 h	pIC50	8.40
CC(=O)O[C@H]1C(=O)[C@@]2(C)[C@H]([C@H](OC(=O)c3ccccc3)[C@]3(O)C[C@H](OC(=O)[C@H](O)[C@@H](NC(=O)c4ccccc4)c4ccccc4)C(C)=C1C3(C)C)[C@]1(OC(C)=O)CO[C@@H]1C[C@@H]2O		72 h	pIC50	7.96
O=c1c(O)c(-c2ccc(O)cc2)oc2cc(O)cc(O)c12	WST-1	48 h	pIC50	4.57
O=S(=O)(NN=Cc1cn(CCN2CCOCC2)c2ccccc12)c1ccc(-c2ccccc2)cc1	MTT	48 h	pIC50	4.76
CCCCc1ccc2[nH]c(NC(=O)OC)nc2c1	CCK-8	72 h	pIC50	7.00
Oc1ncnc2cc(Nc3nc(-c4ccc(Br)cc4)cs3)ccc12	MTT		pIC50	5.31
O=c1[nH]c(=S)[nH]c2c1CCCN2	MTT	72 h	pIC50	< 4.00
O=C1Nc2c(C(F)(F)F)cccc2[C@@]1(c1ccc(O)cc1)c1ccc(OC(F)(F)F)cc1	resazurin	72 h	pIC50	7.85
Fc1ccc(-c2nc3ccccc3[nH]2)cc1	MTT	48 h	pIC50	4.17
O=S(=O)(NN=Cc1cn(CCN2CCOCC2)c2ccccc12)c1ccccc1	MTT	48 h	pIC50	4.14
COc1ccc(-c2nc3ccccc3[nH]2)cc1OC	MTT	48 h	pIC50	< 4.00
O=C(N/N=C/CN1CCCC1)Nc1cc2c(Nc3ccc(F)c(Cl)c3)ncnc2cc1O[C@H]1CCOC1	MTT	72 h	pIC50	5.51
c1ccc(-c2ccccn2)nc1	MTT	48 h	pIC50	< 4.30
c1ccc2cc(-c3nnc(NC4CCCCC4)[nH]3)ccc2c1		48 h	pIC50	5.76
COc1cccc(C(=O)O[C@@H]2CN3Cc4c(cc5c(c4OC)OCO5)[C@@]24C=C[C@H](OC)C[C@@H]34)c1	WST-1		pIC50	< 5.00
Oc1cccc(-c2nc3ccccc3[nH]2)c1	MTT	48 h	pIC50	< 4.00
CCN(CC)C/C=N/NC(=O)Nc1cc2c(Nc3ccc(F)c(Cl)c3)ncnc2cc1O[C@H]1CCOC1	MTT	72 h	pIC50	5.63

Compound	method	time	quantity	result
COc1cccc2c1C(=O)c1c(O)c3c(c(O)c1C2=O)C[C@@](O)(C(=O)CO)C[C@@H]3O[C@H]1C[C@H](N)[C@H](O)[C@H](C)O1	MTT	48 h	IC50	0.964 µg/mL
COc1cc2ncnc(Nc3ccc(F)c(Cl)c3)c2cc1NC(=O)N/N=C/c1cccn1CCN1CCCCC1	MTT	72 h	pIC50	5.66
Cc1ccc2c(Br)cc(Br)c(O)c2n1	MTT	48 h	pIC50	< 3.82
O=C(NC(=S)NCCCNC(=S)NC(=O)c1ccc2ccccc2c1)c1ccc2ccccc2c1		48 h	pIC50	5.95
COc1cc2ncnc(Nc3ccc(F)c(Cl)c3)c2cc1NC(=O)N/N=C/c1cccn1CCN1CCN(C)CC1	MTT	72 h	pIC50	5.73
COc1cccc2c1C(=O)c1c(O)c3c(c(O)c1C2=O)C[C@@](O)(C(=O)CO)C[C@@H]3O[C@H]1C[C@H](N)[C@H](O)[C@H](C)O1	MTT	72 h	pIC50	6.13
CN1CCN(C/C=N/NC(=O)Nc2cc3c(Nc4ccc(F)c(Cl)c4)ncnc3cc2O[C@H]2CCOC2)CC1	MTT	72 h	pIC50	5.69
COc1ccc(O)c(/C=N/c2nc(SC)nn2-c2ccc(C(=O)O)cc2)c1	MTT		pIC50	4.56
COc1ccc(-c2csc(Nc3ccc4c(O)ncnc4c3)n2)cc1	MTT		pIC50	5.01
FC(F)(F)c1cccc(Nc2ncnc3ccc(NCc4ccccc4)cc23)c1	MTT	24 h	pIC50	5.17
Cc1ccc2nc(-c3ccccc3O)[nH]c2c1	MTT	48 h	pIC50	4.74
O=c1[nH]cc(F)c(=O)[nH]1	WST-1	48 h	pIC50	5.51
Clc1ccc(C[n+]2cn(CCc3ccccc3)c3ccccc32)cc1	MTT	72 h	pIC50	4.89
O=C(N/N=C/c1cccn1CCN1CCCC1)Nc1cc2c(Nc3ccc(F)c(Cl)c3)ncnc2cc1O[C@H]1CCOC1	MTT	72 h	pIC50	5.92
CCNC(=S)NC(=O)c1ccc2ccccc2c1		48 h	pIC50	5.20
COc1cc2ncnc(Nc3ccc(F)c(Cl)c3)c2cc1NC(=O)N/N=C/c1cccn1CCCN1CCCC1	MTT	72 h	pIC50	5.88
Oc1ccccc1-c1nc2ccccc2[nH]1	MTT	48 h	pIC50	< 4.00
O=C(NC(=S)NCCNC(=S)NC(=O)c1ccc2ccccc2c1)c1ccc2ccccc2c1		48 h	pIC50	5.92
CS(=O)(=O)c1ccc(-n2cc(/C=N/N=c3\[nH]c(-c4ccc(Br)cc4)cs3)c(-c3ccc(Br)cc3)n2)cc1	MTT	48 h	pIC50	4.78
COc1cccc(-c2nc3ccccc3n2Cc2ccccc2)c1	MTT		pIC50	4.61
CS(=O)(=O)c1ccc(-n2cc(/C=N/N=c3\[nH]c(-c4ccc([N+](=O)[O-])cc4)cs3)c(-c3ccc(Br)cc3)n2)cc1	MTT	48 h	pIC50	4.45
COc1ccc(-c2ccc3ncnc(Nc4cccc(C(F)(F)F)c4)c3c2)cc1	MTT	24 h	pIC50	4.93
Cc1ccc2nc(-c3ccc(Cl)cc3)n(Cc3ccccc3)c2c1	MTT		pIC50	5.25
Cc1ccc(O)c(/C=N/c2nc(Oc3ccccc3)nn2-c2ccc(C(=O)O)cc2)c1	MTT		pIC50	4.52
